ChEMBL document CHEMBL1145462, “In vivo pharmacodynamic activity of the glycopeptide dalbavancin” (Antimicrob Agents Chemother, 2007)
Values after ≈ are worked out from the molar mass of the structure shown.

Tests used:
Staphylococcus aureus [1] = experiment: AUC/MBC ratio of Staphylococcus aureus Smith infected neutropenic mouse thigh infection model at 148 mg/kg, ip administered every 72 hrs by 2-log killing experiment; format: functional; conditions: route intraperitoneal
[2] = Cmax in bacterial pathogen-infected neutropenic Swiss ICR mouse thigh infection model at 10 mg/kg, ip; format: ADME, organism-based; parameters: dose 10 mg/kg, route intraperitoneal; conditions: in vivo
Summary of the method: (§1)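 Thigh-infected neutropenic mice received single intraperitoneal doses (2.5, 5, 10, 20, 40, 80 mg/kg; 0.2 ml/dose). Blood was drawn by retroorbital aspiration from groups of three mice at 0.5, 1, 2, 4, 6, 24, 48, 72 and 96 h. Plasma levels were measured by microbiologic assay with Bacillus subtilis (detection limit 0.10 mg/liter). Noncompartmental analysis was used: half-life by linear least-squares regression, AUC by trapezoidal rule.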

Staphylococcus aureus [3] = experiment: AUC/MBC ratio of Staphylococcus aureus Smith infected neutropenic mouse thigh infection model at 95 mg/kg, ip administered every 72 hrs by 1-log killing experiment; format: functional; conditions: route intraperitoneal
Serum = experiment: Protein binding in Staphylococcus aureus infected neutropenic mouse serum; format: ADME, organism-based; conditions: in vivo
Summary of the method: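 MICs for S. aureus ATCC 25923 and an MRSA strain were compared in broth, heat-treated (100°C, 30 min) 95% mouse serum and 95% serum ultrafiltrate, using arithmetic dilutions of 0.02 mg/liter per tube. Bound fraction = (MIC in serum − MIC in ultrafiltrate)/MIC in serum.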

Staphylococcus aureus [4] = experiment: Bactericidal activity against […] Staphylococcus aureus ATCC 29213 infected neutropenic Swiss ICR mouse thigh infection model assessed as drug level causing 1-log reduction of bacterial count at 15 mg/kg, ip dosed every 36 hrs; format: functional; conditions: route intraperitoneal
Streptococcus pneumoniae [5] = experiment: AUC/MIC ratio of Streptococcus pneumoniae 1325 infected neutropenic mouse thigh infection model at 1.16 mg/kg, ip administered every 72 hrs by 2-log killing experiment; format: functional; conditions: route intraperitoneal
Streptococcus pneumoniae [6] = experiment: Bactericidal activity against penicillin-susceptible Streptococcus pneumoniae ATCC 10813 infected neutropenic Swiss ICR mouse thigh infection model assessed as drug level causing 2-log reduction of bacterial count at 1.34 mg/kg, ip dosed every 24 hrs; format: functional; conditions: route intraperitoneal
Summary of the method: (§2)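 Neutropenic mice (cyclophosphamide ip 150 mg/kg day −4, 100 mg/kg day −1, then every 48 h) received 0.1 ml log-phase inoculum per thigh under halothane. Intraperitoneal dalbavancin started 2 h later and was given for 6 days at q12h, q24h, q36h or q72h, two mice per regimen. Thigh CFU were counted at 144 h. Endpoint doses relative to start-of-therapy counts came from Hill-model nonlinear regression and are expressed per 24 h.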

Staphylococcus aureus [7] = experiment: Antibacterial activity against methicillin-resistant Staphylococcus aureus by microdilution method; format: functional
Summary of the method: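 MICs in duplicate on at least two occasions by standard CLSI broth microdilution; S. aureus grown and quantified in Mueller-Hinton broth/agar.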

Staphylococcus aureus [8] = experiment: AUC/MBC ratio of Staphylococcus aureus 307109 infected neutropenic mouse thigh infection model at 34 mg/kg, ip administered every 72 hrs by 1-log killing experiment; format: functional; conditions: route intraperitoneal
Staphylococcus aureus [9] = experiment: AUC/MIC ratio of methicillin-resistant Staphylococcus aureus infected neutropenic mouse thigh infection model at 43 mg/kg, ip administered every 72 hrs by static effect experiment; format: functional; conditions: route intraperitoneal
Staphylococcus aureus [10] = experiment: AUC/MBC ratio of Staphylococcus aureus 33591 infected neutropenic mouse thigh infection model at 114 mg/kg, ip administered every 72 hrs by 2-log killing experiment; format: functional; conditions: route intraperitoneal
Streptococcus pneumoniae [11] = experiment: Bactericidal activity against penicillin-susceptible Streptococcus pneumoniae ATCC 10813 infected neutropenic Swiss ICR mouse thigh infection model assessed as drug level causing 2-log reduction of bacterial count at 1.26 mg/kg, ip dosed every 36 hrs; format: functional; conditions: route intraperitoneal; summary of the method: as §2
Streptococcus pneumoniae [12] = experiment: AUC/MIC ratio of Streptococcus pneumoniae 1293 infected neutropenic mouse thigh infection model at 0.55 mg/kg, ip administered every 24 hrs by 1-log killing experiment; format: functional; conditions: route intraperitoneal
Staphylococcus aureus [13] = experiment: AUC/MIC ratio of Staphylococcus aureus Smith infected neutropenic mouse thigh infection model at 33.5 mg/kg, ip administered every 24 hrs by static effect experiment; format: functional; conditions: route intraperitoneal
Streptococcus pneumoniae [14] = experiment: Bactericidal activity against penicillin-susceptible Streptococcus pneumoniae ATCC 10813 infected neutropenic Swiss ICR mouse thigh infection model assessed as drug level causing 2-log reduction of bacterial count at 2.3 mg/kg, ip dosed every 12 hrs; format: functional; conditions: route intraperitoneal; summary of the method: as §2
Streptococcus pneumoniae [15] = experiment: AUC/MIC ratio of Streptococcus pneumoniae 1199 infected neutropenic mouse thigh infection model at 0.99 mg/kg, ip administered every 72 hrs by 2-log killing experiment; format: functional; conditions: route intraperitoneal
Streptococcus pneumoniae [16] = experiment: AUC/MIC ratio of Streptococcus pneumoniae 1199 infected neutropenic mouse thigh infection model at 0.57 mg/kg, ip administered every 24 hrs by 2-log killing experiment; format: functional; conditions: route intraperitoneal
Staphylococcus aureus [17] = experiment: AUC/MIC ratio of Staphylococcus aureus 31005 infected neutropenic mouse thigh infection model at 94.6 mg/kg, ip administered every 72 hrs by 1-log killing experiment; format: functional; conditions: route intraperitoneal
[18] = Cmax in bacterial pathogen-infected neutropenic Swiss ICR mouse thigh infection model at 5 mg/kg, ip; format: ADME, organism-based; parameters: dose 5 mg/kg, route intraperitoneal; conditions: in vivo; summary of the method: as §1
Streptococcus pneumoniae [19] = experiment: AUC/MIC ratio of Streptococcus pneumoniae 1396 infected neutropenic mouse thigh infection model at 0.61 mg/kg, ip administered every 72 hrs by 1-log killing experiment; format: functional; conditions: route intraperitoneal
Staphylococcus aureus [20] = experiment: AUC/MIC ratio of methicillin-resistant Staphylococcus aureus infected neutropenic mouse thigh infection model at 62 mg/kg, ip administered every 72 hrs by 1-log killing experiment; format: functional; conditions: route intraperitoneal
Staphylococcus aureus [21] = experiment: AUC/MIC ratio of Staphylococcus aureus Smith infected neutropenic mouse thigh infection model at 59 mg/kg, ip administered every 72 hrs by static effect experiment; format: functional; conditions: route intraperitoneal
Staphylococcus aureus [22] = experiment: AUC/MIC ratio of Staphylococcus aureus ATCC 25923 infected neutropenic mouse thigh infection model at 60 mg/kg, ip administered every 24 hrs by 2-log killing experiment; format: functional; conditions: route intraperitoneal
Streptococcus pneumoniae [23] = experiment: AUC/MIC ratio of Streptococcus pneumoniae 1325 infected neutropenic mouse thigh infection model at 1.46 mg/kg, ip administered every 24 hrs by static effect experiment; format: functional; conditions: route intraperitoneal
Staphylococcus aureus [24] = experiment: Antibacterial activity against Staphylococcus aureus 307109 by microdilution method; format: functional
Summary of the method: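 MIC and MBC were determined by CLSI broth microdilution, in duplicate on at least two occasions. Staphylococci were grown in Mueller-Hinton broth and agar; pneumococci were plated on sheep blood agar.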

Streptococcus pneumoniae [25] = experiment: AUC/MIC ratio of Streptococcus pneumoniae 1329 infected neutropenic mouse thigh infection model at 1.45 mg/kg, ip administered every 24 hrs by 2-log killing experiment; format: functional; conditions: route intraperitoneal
Staphylococcus aureus [26] = experiment: Antibacterial activity against methicillin-resistant Staphylococcus aureus in presence of 95% mouse serum ultrafiltrate; format: functional
Summary of the method: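 MIC determined in broth, heat-treated (100°C, 30 min) 95% mouse serum, and 95% mouse serum ultrafiltrate, using arithmetic dilutions of 0.02 mg/liter per tube. Protein binding estimated as (MIC in 95% serum − MIC in ultrafiltrate)/MIC in 95% serum.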

Staphylococcus aureus [27] = experiment: AUC/MBC ratio of Staphylococcus aureus ATCC 25923 infected neutropenic mouse thigh infection model at 214 mg/kg, ip administered every 72 hrs by 2-log killing experiment; format: functional; conditions: route intraperitoneal
Streptococcus pneumoniae [28] = experiment: Bactericidal activity against penicillin-susceptible Streptococcus pneumoniae ATCC 10813 infected neutropenic Swiss ICR mouse thigh infection model assessed as drug level causing 1-log reduction of bacterial count at 2.3 mg/kg, ip dosed every 12 hrs; format: functional; conditions: route intraperitoneal; summary of the method: as §2

SMILES: CN[C@H]1C(=O)N[C@@H]2Cc3ccc(cc3)Oc3cc4cc(c3O[C@@H]3O[C@H](C(=O)O)[C@@H](O)[C@H](O)[C@H]3NC(=O)CCCCCCCCC(C)C)Oc3ccc(cc3Cl)[C@@H](O)[C@@H]3NC(=O)[C@H](NC(=O)[C@@H]4NC(=O)[C@@H](NC2=O)c2cc(cc(O)c2Cl)Oc2cc1ccc2O)c1ccc(O)c(c1)-c1c(O[C@H]2O[C@H](CO)[C@@H](O)[C@H](O)[C@@H]2O)cc(O)cc1[C@@H](C(=O)NCCCN(C)C)NC3=O [DALBAVANCIN]
- Ratio (Staphylococcus aureus [1]): 122
- Cmax [2]: 34800 ng/mL
- Ratio (Staphylococcus aureus [3]): 78
- Activity (Serum): 98.4%
- Activity (Staphylococcus aureus [4]): 36
- RatioAUC/MIC (Streptococcus pneumoniae [5]): 17.6
- Activity (Streptococcus pneumoniae [6]): 1.75
- MBC (Staphylococcus aureus [7]): 0.25 µg/mL (≈ 0.138 µM)
- MIC (Staphylococcus aureus [7]): 0.06 µg/mL (≈ 0.033 µM)
- Ratio (Staphylococcus aureus [8]): 12.9
- RatioAUC/MIC (Staphylococcus aureus [9]): 147
- Ratio (Staphylococcus aureus [10]): 94
- Activity (Streptococcus pneumoniae [11]): 1.81
- RatioAUC/MIC (Streptococcus pneumoniae [12]): 21.7
- RatioAUC/MIC (Staphylococcus aureus [13]): 156
- Activity (Streptococcus pneumoniae [14]): 3.5
- RatioAUC/MIC (Streptococcus pneumoniae [15]): 35.3
- RatioAUC/MIC (Streptococcus pneumoniae [16]): 22.7
- RatioAUC/MIC (Staphylococcus aureus [17]): 325
- Cmax [18]: 29000 ng/mL
- RatioAUC/MIC (Streptococcus pneumoniae [19]): 4.3
- RatioAUC/MIC (Staphylococcus aureus [20]): 202
- RatioAUC/MIC (Staphylococcus aureus [21]): 96
- RatioAUC/MIC (Staphylococcus aureus [22]): 289
- RatioAUC/MIC (Streptococcus pneumoniae [23]): 29
- MBC (Staphylococcus aureus [24]): 0.12 µg/mL (≈ 0.0661 µM)
- MIC (Staphylococcus aureus [24]): 0.06 µg/mL (≈ 0.033 µM)
- RatioAUC/MIC (Streptococcus pneumoniae [25]): 26.7
- MIC (Staphylococcus aureus [26]): 0.5 µg/mL
- Ratio (Staphylococcus aureus [27]): 88.1
- Activity (Streptococcus pneumoniae [28]): 2.8
